Data taken from ChEMBL document CHEMBL1800036, “A novel HDAC inhibitor with a hydroxy-pyrimidine scaffold” (Bioorg Med Chem Lett, 2011).
Activity calls are given as the source filed them. The rule behind the calls is not given here.

What was measured:
Histone deacetylase 4 = Histone deacetylase 4 (Homo sapiens, UniProt P56524); experiment: Inhibition of recombinant HDAC4 assessed as inhibition of fluorogenic aminocoumarin release from substrate by trypsin-coupled biochemical assay
How it was run: (§1)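 Trypsin-coupled fluorogenic assay. Substrate is an acetylated lysine tripeptide amide-linked to aminocoumarin (AMC). HDAC deacetylation allows trypsin to release AMC, and the fluorescence increase is read. Compound was tested at various concentrations and normalized to a DMSO control. IC50 was derived by non-linear regression fit.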

Histone deacetylase 5 = Histone deacetylase 5 (Homo sapiens, UniProt Q9UQL6); experiment: Inhibition of recombinant HDAC5 assessed as inhibition of fluorogenic aminocoumarin release from substrate by trypsin-coupled biochemical assay; how it was run: as §1
Histone deacetylase 2 [1] = target: T1, Histone deacetylase 2 (Homo sapiens, UniProt Q92769); experiment: Inhibition of recombinant HDAC2 assessed as inhibition of fluorogenic aminocoumarin release from substrate by trypsin-coupled biochemical assay
[2] = target: T2, Protein deacetylase HDAC6 (Homo sapiens, UniProt Q9UBN7); experiment: Inhibition of recombinant HDAC6 assessed as inhibition of fluorogenic aminocoumarin release from substrate by trypsin-coupled biochemical assay; how it was run: as §1
T2 sequence (Q9UBN7 whole entry): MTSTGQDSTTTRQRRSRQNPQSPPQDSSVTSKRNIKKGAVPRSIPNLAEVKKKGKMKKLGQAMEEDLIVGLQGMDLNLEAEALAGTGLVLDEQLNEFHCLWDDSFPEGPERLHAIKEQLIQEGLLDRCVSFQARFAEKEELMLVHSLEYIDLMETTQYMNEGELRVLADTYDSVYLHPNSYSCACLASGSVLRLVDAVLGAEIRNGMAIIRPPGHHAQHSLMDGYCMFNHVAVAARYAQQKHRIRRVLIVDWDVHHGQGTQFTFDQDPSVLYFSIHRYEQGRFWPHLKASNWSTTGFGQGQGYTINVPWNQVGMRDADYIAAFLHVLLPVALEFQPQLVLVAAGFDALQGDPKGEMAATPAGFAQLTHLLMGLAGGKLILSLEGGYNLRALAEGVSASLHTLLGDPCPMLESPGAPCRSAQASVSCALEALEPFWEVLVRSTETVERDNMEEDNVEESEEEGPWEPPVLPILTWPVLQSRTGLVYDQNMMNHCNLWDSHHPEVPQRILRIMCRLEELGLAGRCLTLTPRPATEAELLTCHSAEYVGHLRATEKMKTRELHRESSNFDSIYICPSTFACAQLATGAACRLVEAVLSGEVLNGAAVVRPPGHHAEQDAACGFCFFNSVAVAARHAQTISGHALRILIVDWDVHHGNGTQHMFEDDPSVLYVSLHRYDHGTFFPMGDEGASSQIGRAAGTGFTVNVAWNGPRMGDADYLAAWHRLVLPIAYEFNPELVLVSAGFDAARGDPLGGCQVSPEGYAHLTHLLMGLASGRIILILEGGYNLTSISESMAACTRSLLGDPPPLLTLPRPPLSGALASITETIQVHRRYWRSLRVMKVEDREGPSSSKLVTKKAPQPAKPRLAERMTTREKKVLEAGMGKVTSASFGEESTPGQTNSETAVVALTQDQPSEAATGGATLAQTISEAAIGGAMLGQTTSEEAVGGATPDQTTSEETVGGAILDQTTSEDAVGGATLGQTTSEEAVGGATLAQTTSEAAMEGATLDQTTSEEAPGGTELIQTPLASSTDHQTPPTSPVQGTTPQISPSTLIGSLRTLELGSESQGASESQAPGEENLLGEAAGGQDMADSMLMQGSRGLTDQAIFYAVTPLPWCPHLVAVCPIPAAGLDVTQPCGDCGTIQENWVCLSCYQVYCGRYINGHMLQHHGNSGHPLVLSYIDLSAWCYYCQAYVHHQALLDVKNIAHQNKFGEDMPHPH

Histone deacetylase 8 = target: T3, Histone deacetylase 8 (Homo sapiens, UniProt Q9BY41); experiment: Inhibition of recombinant HDAC8 assessed as inhibition of fluorogenic aminocoumarin release from substrate by trypsin-coupled biochemical assay; how it was run: as §1
T3 sequence (Q9BY41 whole entry): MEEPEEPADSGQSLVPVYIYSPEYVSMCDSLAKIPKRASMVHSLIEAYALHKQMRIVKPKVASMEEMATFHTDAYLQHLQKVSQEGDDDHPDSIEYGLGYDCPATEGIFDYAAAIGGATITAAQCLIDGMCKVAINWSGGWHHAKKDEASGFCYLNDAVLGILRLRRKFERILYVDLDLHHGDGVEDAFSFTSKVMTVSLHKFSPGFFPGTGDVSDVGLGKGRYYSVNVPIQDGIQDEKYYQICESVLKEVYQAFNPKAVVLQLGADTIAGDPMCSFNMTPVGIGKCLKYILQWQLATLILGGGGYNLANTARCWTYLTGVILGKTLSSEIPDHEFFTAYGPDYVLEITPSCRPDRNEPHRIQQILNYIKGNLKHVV

Histone deacetylase 3 = Histone deacetylase 3 (Homo sapiens, UniProt O15379); experiment: Inhibition of recombinant HDAC3 assessed as inhibition of fluorogenic aminocoumarin release from substrate by trypsin-coupled biochemical assay; how it was run: as §1
Histone deacetylase 9 = Histone deacetylase 9 (Homo sapiens, UniProt Q9UKV0); experiment: Inhibition of recombinant HDAC9 assessed as inhibition of fluorogenic aminocoumarin release from substrate by trypsin-coupled biochemical assay; how it was run: as §1
Histone deacetylase 1 = Histone deacetylase 1 (Homo sapiens, UniProt Q13547); experiment: Inhibition of recombinant HDAC1 assessed as inhibition of fluorogenic aminocoumarin release from substrate by trypsin-coupled biochemical assay; how it was run: as §1
Histone deacetylase 2 [3] = target: T1, Histone deacetylase 2; experiment: Competitive inhibition of HDAC2 active site at 1 to 100 uM by Lineweaver-Burk plot
How it was run: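 Lysine-deacetylation inhibition mode on HDAC2. Several inhibitor concentrations were tested with substrate at 10 times above and below the HDAC2 Km. The trypsin-coupled AMC fluorescence read-out was analysed by Lineweaver-Burk plot.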

Histone deacetylase 7 = target: T4, Histone deacetylase 7 (Homo sapiens, UniProt Q8WUI4); experiment: Inhibition of recombinant HDAC7 assessed as inhibition of fluorogenic aminocoumarin release from substrate by trypsin-coupled biochemical assay
T4 sequence (Q8WUI4 whole entry): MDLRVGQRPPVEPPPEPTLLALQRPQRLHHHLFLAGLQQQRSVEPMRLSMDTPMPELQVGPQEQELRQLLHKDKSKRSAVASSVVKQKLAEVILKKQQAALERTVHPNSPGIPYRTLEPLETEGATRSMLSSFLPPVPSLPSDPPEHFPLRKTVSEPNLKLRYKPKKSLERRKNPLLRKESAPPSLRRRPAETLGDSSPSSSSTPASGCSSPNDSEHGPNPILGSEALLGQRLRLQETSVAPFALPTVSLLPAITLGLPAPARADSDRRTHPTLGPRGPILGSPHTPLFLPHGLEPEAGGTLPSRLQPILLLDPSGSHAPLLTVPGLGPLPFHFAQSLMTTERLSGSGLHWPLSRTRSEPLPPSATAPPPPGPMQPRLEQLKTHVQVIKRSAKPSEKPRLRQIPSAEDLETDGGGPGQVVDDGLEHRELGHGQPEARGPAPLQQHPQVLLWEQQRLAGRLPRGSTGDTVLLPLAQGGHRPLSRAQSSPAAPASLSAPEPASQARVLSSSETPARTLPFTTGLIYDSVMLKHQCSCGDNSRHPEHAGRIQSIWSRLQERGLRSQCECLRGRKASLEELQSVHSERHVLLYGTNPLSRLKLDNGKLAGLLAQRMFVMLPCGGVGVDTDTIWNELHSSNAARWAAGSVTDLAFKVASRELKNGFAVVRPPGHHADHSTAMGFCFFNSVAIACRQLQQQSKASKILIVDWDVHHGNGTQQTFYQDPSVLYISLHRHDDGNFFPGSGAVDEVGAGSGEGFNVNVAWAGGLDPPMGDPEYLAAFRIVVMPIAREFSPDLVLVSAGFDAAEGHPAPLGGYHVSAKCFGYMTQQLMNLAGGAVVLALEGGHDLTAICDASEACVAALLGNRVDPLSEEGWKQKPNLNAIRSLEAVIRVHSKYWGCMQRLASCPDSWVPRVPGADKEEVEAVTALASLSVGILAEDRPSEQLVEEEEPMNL

Chain of Histone deacetylase 9 (Q9UKV0 whole entry): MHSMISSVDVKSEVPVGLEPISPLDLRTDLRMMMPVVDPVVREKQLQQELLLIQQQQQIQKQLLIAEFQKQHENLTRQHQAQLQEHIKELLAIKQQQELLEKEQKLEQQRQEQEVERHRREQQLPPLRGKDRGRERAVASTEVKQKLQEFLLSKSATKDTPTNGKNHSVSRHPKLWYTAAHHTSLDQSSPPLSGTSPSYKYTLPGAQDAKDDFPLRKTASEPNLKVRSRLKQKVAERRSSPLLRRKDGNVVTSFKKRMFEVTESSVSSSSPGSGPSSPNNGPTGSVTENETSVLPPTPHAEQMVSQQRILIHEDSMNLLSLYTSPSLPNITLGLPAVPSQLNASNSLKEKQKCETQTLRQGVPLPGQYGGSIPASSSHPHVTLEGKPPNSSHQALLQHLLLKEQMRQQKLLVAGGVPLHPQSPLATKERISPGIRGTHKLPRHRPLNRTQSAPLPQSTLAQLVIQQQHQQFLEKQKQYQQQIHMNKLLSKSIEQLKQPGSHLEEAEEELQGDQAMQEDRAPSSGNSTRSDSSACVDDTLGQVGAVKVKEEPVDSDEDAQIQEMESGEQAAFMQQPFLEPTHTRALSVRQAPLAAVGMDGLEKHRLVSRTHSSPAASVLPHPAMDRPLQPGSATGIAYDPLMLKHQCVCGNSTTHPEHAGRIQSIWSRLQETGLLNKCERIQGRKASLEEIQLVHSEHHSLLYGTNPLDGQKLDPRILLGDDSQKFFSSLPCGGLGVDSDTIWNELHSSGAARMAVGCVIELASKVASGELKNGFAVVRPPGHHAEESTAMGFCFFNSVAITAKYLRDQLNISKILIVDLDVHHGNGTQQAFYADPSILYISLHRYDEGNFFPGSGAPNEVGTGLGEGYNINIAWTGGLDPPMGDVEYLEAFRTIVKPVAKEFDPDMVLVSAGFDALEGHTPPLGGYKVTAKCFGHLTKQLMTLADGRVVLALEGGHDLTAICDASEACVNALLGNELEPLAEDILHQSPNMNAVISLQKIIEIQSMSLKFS
Chain of Histone deacetylase 4 (P56524 whole entry): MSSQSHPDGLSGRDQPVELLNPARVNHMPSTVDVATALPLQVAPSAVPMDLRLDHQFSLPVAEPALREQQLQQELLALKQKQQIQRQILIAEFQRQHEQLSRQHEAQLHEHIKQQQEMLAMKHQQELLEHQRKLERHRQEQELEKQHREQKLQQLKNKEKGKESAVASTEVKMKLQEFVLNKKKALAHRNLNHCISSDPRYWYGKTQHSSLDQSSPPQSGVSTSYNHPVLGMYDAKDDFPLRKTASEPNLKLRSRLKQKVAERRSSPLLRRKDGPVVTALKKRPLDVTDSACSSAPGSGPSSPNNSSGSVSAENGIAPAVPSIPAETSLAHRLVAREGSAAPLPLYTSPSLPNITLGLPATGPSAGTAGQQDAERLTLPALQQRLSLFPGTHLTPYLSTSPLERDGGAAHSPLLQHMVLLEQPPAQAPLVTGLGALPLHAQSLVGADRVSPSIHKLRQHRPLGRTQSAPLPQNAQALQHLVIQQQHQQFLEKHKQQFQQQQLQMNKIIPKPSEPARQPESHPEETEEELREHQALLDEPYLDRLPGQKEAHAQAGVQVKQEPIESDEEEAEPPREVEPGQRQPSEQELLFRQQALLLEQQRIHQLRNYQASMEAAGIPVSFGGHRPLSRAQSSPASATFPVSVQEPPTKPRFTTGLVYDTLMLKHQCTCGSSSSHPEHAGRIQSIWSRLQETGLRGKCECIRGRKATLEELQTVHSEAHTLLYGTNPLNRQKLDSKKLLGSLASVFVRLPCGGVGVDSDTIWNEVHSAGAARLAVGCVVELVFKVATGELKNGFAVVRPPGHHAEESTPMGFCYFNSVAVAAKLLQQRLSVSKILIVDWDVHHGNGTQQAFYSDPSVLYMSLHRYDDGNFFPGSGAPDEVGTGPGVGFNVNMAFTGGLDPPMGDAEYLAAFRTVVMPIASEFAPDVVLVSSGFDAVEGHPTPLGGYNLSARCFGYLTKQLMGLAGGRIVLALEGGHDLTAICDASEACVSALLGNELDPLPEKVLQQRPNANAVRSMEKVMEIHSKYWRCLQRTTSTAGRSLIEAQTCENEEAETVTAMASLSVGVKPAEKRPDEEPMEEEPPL
Chain of Histone deacetylase 3 (O15379 whole entry): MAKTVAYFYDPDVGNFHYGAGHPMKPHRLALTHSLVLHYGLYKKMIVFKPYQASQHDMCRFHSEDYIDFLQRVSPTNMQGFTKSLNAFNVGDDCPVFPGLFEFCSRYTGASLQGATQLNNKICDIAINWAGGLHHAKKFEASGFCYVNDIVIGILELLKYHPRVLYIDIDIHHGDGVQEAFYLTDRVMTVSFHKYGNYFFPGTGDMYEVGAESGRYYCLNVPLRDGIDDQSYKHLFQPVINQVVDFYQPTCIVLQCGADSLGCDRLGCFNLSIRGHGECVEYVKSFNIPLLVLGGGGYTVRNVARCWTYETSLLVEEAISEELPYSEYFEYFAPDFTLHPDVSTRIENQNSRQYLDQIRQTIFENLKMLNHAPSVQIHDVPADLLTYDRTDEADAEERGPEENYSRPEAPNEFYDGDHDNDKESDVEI
Chain of Histone deacetylase 1 (Q13547 whole entry): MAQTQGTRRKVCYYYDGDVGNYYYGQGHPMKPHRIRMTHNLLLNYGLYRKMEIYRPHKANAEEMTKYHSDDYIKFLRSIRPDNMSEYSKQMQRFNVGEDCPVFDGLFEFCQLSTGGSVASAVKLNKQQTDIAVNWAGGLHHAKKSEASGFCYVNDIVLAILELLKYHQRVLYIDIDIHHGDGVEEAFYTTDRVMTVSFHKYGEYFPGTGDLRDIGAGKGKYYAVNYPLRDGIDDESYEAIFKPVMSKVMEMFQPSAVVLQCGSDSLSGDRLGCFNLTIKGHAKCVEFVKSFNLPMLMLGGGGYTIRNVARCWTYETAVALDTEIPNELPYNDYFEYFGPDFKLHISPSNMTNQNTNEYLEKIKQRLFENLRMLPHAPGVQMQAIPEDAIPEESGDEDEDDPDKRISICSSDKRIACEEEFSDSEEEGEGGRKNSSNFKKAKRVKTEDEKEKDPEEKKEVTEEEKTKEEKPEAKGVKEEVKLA
Chain of Histone deacetylase 5 (Q9UQL6 whole entry): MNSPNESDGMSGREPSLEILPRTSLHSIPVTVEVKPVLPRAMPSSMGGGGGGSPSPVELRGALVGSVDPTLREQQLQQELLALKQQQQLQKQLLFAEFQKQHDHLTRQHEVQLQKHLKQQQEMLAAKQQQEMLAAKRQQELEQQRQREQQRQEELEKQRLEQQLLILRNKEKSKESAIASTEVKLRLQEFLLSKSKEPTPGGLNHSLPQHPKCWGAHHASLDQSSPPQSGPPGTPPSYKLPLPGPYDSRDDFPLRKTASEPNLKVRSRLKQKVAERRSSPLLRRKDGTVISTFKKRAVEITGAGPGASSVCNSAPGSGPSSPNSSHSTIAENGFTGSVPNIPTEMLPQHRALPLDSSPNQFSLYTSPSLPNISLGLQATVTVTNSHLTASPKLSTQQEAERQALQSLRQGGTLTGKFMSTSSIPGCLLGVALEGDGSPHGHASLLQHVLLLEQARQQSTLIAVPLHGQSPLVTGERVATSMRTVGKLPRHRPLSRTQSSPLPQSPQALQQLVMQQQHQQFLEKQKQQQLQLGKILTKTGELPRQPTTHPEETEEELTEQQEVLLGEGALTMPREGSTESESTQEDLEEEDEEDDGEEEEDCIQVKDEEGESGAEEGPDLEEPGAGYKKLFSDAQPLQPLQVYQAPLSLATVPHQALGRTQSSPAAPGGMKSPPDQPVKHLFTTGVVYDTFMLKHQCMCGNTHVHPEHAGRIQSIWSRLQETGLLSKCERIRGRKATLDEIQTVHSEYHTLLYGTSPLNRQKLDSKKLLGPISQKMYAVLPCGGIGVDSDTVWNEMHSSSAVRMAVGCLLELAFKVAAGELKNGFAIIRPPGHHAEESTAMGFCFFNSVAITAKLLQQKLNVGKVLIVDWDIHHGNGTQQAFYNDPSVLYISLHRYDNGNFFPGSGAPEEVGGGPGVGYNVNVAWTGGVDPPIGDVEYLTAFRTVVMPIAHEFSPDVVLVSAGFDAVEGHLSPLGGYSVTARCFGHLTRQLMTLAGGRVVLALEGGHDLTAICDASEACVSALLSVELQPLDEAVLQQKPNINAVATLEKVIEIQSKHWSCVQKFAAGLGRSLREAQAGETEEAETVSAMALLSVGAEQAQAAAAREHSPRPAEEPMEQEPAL
T1 sequence (Q92769 whole entry): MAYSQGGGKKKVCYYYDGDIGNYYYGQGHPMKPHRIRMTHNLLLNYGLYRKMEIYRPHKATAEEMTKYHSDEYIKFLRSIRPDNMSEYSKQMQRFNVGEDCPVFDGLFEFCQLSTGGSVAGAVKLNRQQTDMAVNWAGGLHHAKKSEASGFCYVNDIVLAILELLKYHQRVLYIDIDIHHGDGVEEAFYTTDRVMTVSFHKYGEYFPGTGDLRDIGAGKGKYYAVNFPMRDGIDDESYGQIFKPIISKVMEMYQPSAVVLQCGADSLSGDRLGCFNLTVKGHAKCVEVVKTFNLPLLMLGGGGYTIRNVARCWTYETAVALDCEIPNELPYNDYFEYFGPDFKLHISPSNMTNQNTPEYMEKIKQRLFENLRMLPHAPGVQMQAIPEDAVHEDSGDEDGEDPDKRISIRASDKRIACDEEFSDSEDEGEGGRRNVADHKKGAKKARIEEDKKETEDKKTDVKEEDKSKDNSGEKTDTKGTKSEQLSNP

SMILES	IC50 (Histone deacetylase 4)	IC50 (Histone deacetylase 5)	IC50 (Histone deacetylase 2 [1])	IC50 [2]	IC50 (Histone deacetylase 8)	IC50 (Histone deacetylase 3)	IC50 (Histone deacetylase 9)	IC50 (Histone deacetylase 1)	inhibition (Histone deacetylase 2 [3])	IC50 (Histone deacetylase 7)
CC(=O)Nc1ccc(C(=O)CSc2nc(C)cc(O)n2)cc1	32.5 µM	27.9 µM	18.9 µM	11.2 µM	23.9 µM	15.2 µM	74.1 µM	16.4 µM	Active	–
CC(=O)Nc1ccc(C(O)CSc2nc(C)cc(O)n2)cc1 (stereo not drawn)	> 100 µM	> 100 µM	> 100 µM	> 100 µM	> 100 µM	> 100 µM	> 100 µM	> 100 µM	–	> 100 µM
Cc1cc(O)nc(SCC(=O)c2ccc(Cl)cc2)n1	> 100 µM	> 100 µM	67 µM	12.9 µM	> 100 µM	86.4 µM	> 100 µM	82.3 µM	–	> 100 µM
CC(=O)N(C)c1ccc(C(=O)CSc2nc(C)cc(O)n2)cc1	> 100 µM	> 100 µM	> 100 µM	> 100 µM	> 100 µM	> 100 µM	> 100 µM	> 100 µM	–	> 100 µM
Cc1cc(O)nc(SCC(=O)c2cccs2)n1	> 100 µM	> 100 µM	> 100 µM	24.8 µM	> 100 µM	> 100 µM	> 100 µM	> 100 µM	–	> 100 µM
CC(=O)Nc1ccc(C(=O)COc2cc(C)cc(=O)[nH]2)cc1	> 100 µM	> 100 µM	> 100 µM	> 100 µM	> 100 µM	> 100 µM	> 100 µM	> 100 µM	–	> 100 µM
CC(=O)Nc1ccc(C(=O)CSc2cccc(O)c2)cc1	> 100 µM	> 100 µM	> 100 µM	> 100 µM	> 100 µM	> 100 µM	> 100 µM	> 100 µM	–	> 100 µM
